The source of these data is ChEMBL document CHEMBL4400511, “Benzothiopyranoindole- and pyridothiopyranoindole-based antiproliferative agents targeting topoisomerases” (2019).

The source made the active and inactive calls. No cut-off for these calls is given here.

Assay [1] concerns the target T1, DNA topoisomerase 1 (Homo sapiens) (UniProt P11387).
T1 sequence (whole entry): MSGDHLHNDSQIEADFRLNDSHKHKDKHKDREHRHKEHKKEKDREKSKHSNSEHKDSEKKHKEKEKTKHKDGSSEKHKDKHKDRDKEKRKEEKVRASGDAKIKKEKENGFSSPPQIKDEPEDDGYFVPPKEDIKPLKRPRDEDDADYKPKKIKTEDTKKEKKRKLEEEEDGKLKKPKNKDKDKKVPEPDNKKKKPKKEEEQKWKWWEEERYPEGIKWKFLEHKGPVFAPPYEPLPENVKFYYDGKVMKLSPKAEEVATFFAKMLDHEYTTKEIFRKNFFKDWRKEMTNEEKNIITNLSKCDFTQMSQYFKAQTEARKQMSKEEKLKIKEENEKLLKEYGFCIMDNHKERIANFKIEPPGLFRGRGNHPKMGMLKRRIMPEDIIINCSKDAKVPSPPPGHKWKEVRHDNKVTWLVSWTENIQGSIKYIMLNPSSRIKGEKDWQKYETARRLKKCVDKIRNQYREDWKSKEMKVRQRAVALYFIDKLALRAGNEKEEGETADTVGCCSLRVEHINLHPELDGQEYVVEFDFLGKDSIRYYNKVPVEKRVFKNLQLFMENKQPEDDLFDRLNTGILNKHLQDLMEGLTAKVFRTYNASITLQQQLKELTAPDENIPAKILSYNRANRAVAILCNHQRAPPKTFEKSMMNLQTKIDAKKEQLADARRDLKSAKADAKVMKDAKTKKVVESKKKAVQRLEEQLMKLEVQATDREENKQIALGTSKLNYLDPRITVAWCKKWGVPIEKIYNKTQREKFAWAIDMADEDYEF
Kind of assay: Poison activity at recombinant human topoisomerase-1 assessed as stabilization of covalent topo-1-DNA cleavage complex by measuring nicked DNA formation using supercoiled pBR322 DNA as substrate after 60 mins by agarose gel electrophoresis method. In short, it runs like this: (§1)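 Cleavable-complex assay: supercoiled pBR322 DNA was incubated with Topo I, with or without compound at a series of µM concentrations. Nicked DNA formation marks covalent complex stabilisation. Reference is 0.5 µM camptothecin.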

The subject of assay [2] is HeLa. Kind of assay: Induction of apoptosis in human HeLa cells assessed as viable cells at 20 uM after 18 hrs by Annexin-V-FITC/propidium iodide staining based flow cytometric analysis (reference value: 91.6%). As to conditions: read-out: Activity. Type of assay: functional. In short, it runs like this: (§2)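 HeLa cells were incubated 18 h without compound (control) or at 20 and 80 µM. They were stained with FITC-annexin V and propidium iodide and analysed by dual-parameter flow cytometry. Cells were scored as viable, early apoptotic, late apoptotic or necrotic.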
Background: Flow cytometry measures light scatter and fluorescence of single cells or particles in a stream.

Assay [3] deals with HeLa. Kind of assay: Growth inhibition in human HeLa cells after 72 hrs by trypan blue dye-based assay. The class given is functional. In short, it runs like this: (§3)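 Three human tumour lines were used: HeLa (cervix adenocarcinoma), A-431 (epidermoid/squamous carcinoma) and MSTO-211H (biphasic mesothelioma). GI50 is the µM concentration giving 50% cell death relative to the untreated control culture. Ellipticine was run as reference.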

Assay [4] deals with HeLa. Kind of assay: Induction of apoptosis in human HeLa cells assessed as necrotic cells at 80 uM after 18 hrs by Annexin-V-FITC/propidium iodide staining based flow cytometric analysis (reference value: 0.7%). Type of assay: functional. In short, it runs like this:
as §2

Assay [5] has as its target T1, DNA topoisomerase 1 (Homo sapiens). The assay can be described thus: Poison activity at recombinant human topoisomerase-1 assessed as stabilization of covalent topo-1-DNA cleavage complex by measuring nicked DNA formation at 0.5 to 50 uM using supercoiled pBR322 DNA as substrate after 60 mins by agarose gel electrophoresis method. In short, it runs like this: as §1

The subject of assay [6] is HeLa. The assay can be described thus: Induction of apoptosis in human HeLa cells assessed as early apoptotic cells at 80 uM after 18 hrs by Annexin-V-FITC/propidium iodide staining based flow cytometric analysis (reference value: 5.6%). The class given is functional. Summed up:
as §2

The test system of the next assay is A-431. The assay can be described thus: Growth inhibition in human A431 cells after 72 hrs by trypan blue dye-based assay. Type of assay: functional. The conditions noted are these: A-431, 72 h. Summed up: as §3
Assay [7] relates to HeLa. The assay can be described thus: Induction of apoptosis in human HeLa cells assessed as late apoptotic cells at 20 uM after 18 hrs by Annexin-V-FITC/propidium iodide staining based flow cytometric analysis (reference value: 2.2%). The class given is functional. In short, it runs like this:
as §2

For assay [8], the target named is DNA topoisomerase 2-alpha (Homo sapiens) (UniProt P11388). Kind of assay: Poison activity at recombinant human topoisomerase-2 assessed as stabilization of covalent topo-2-DNA cleavage complex by measuring linear DNA formation up to 50 uM using supercoiled pBR322 DNA as substrate after 60 mins by agarose gel electrophoresis method. In short, it runs like this: (§4)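 Cleavable-complex assay: supercoiled pBR322 DNA was incubated with Topo II, with or without compound at a series of µM concentrations. Enzyme-mediated linear DNA marks cleavage-complex stabilisation. Reference poison is 10 µM m-AMSA.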

Assay [9] relates to Salmon testes DNA. Kind of assay: Binding affinity to salmon DNA at compound to DNA ratio of 0.02 to 0.04 by linear flow dichroism analysis. As to conditions: Salmonidae. Type of assay: nucleic-acid assay.
Assay [10] has as its system HeLa. Kind of assay: Induction of apoptosis in human HeLa cells assessed as late apoptotic cells at 80 uM after 18 hrs by Annexin-V-FITC/propidium iodide staining based flow cytometric analysis (reference value: 2.2%). Type of assay: functional. In short, it runs like this:
as §2

Assay [11] deals with HeLa. Kind of assay: Induction of apoptosis in human HeLa cells assessed as viable cells at 80 uM after 18 hrs by Annexin-V-FITC/propidium iodide staining based flow cytometric analysis (reference value: 91.6%). The class given is functional. The conditions noted are these: read-out: Activity. In short, it runs like this:
as §2

Assay [12] addresses T1, DNA topoisomerase 1 (Homo sapiens). Kind of assay: Inhibition of recombinant human topoisomerase 1 assessed as decrease in relaxation of supercoiled pBR322 DNA after 60 mins by ethidium bromide staining based agarose gel electrophoresis method. Summed up: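 Human recombinant Topo I was incubated with supercoiled pBR322 DNA, with or without compound at a series of µM concentrations. Read-out is the number of relaxed topoisomers formed.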

In assay [13] the test system is HeLa. Kind of assay: Induction of apoptosis in human HeLa cells assessed as necrotic cells at 20 uM after 18 hrs by Annexin-V-FITC/propidium iodide staining based flow cytometric analysis (reference value: 0.7%). The class given is functional. In short, it runs like this:
as §2

In another assay the test system is MSTO-211H. Kind of assay: Growth inhibition in human MSTO-211H cells after 72 hrs by trypan blue dye-based assay. The class given is functional. Summed up: as §3
Assay [14] relates to HeLa. The assay can be described thus: Induction of apoptosis in human HeLa cells assessed as early apoptotic cells at 20 uM after 18 hrs by Annexin-V-FITC/propidium iodide staining based flow cytometric analysis (reference value: 5.6%). The class given is functional. Summed up: as §2
In assay [15] the target is DNA topoisomerase 2-alpha (Homo sapiens) (UniProt P11388). Kind of assay: Inhibition of recombinant human topoisomerase 2alpha assessed as decrease in relaxation of supercoiled pBR322 DNA after 60 mins by ethidium bromide staining based agarose gel electrophoresis method. In short, it runs like this:
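Topo II was incubated with supercoiled pBR322 DNA, with or without compound at a series of µM concentrations. Read-out is topoisomer formation from supercoiled DNA on a gel. Reference is 10 µM m-AMSA.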

The test system of assay [16] is Salmon testes DNA. Kind of assay: Binding affinity to salmon DNA at compound to DNA ratio of 0.08 by linear flow dichroism analysis. The class given is nucleic-acid assay. The conditions noted are these: Salmonidae.
Assay [17] has as its target DNA topoisomerase 2-alpha (Homo sapiens) (UniProt P11388). The assay can be described thus: Poison activity at recombinant human topoisomerase-2 assessed as stabilization of covalent topo-2-DNA cleavage complex by measuring linear DNA formation at 10 uM using supercoiled pBR322 DNA as substrate after 60 mins by agarose gel electrophoresis method. In short, it runs like this: as §4

DNA topoisomerase 2-alpha (Homo sapiens), sequence (P11388 whole entry): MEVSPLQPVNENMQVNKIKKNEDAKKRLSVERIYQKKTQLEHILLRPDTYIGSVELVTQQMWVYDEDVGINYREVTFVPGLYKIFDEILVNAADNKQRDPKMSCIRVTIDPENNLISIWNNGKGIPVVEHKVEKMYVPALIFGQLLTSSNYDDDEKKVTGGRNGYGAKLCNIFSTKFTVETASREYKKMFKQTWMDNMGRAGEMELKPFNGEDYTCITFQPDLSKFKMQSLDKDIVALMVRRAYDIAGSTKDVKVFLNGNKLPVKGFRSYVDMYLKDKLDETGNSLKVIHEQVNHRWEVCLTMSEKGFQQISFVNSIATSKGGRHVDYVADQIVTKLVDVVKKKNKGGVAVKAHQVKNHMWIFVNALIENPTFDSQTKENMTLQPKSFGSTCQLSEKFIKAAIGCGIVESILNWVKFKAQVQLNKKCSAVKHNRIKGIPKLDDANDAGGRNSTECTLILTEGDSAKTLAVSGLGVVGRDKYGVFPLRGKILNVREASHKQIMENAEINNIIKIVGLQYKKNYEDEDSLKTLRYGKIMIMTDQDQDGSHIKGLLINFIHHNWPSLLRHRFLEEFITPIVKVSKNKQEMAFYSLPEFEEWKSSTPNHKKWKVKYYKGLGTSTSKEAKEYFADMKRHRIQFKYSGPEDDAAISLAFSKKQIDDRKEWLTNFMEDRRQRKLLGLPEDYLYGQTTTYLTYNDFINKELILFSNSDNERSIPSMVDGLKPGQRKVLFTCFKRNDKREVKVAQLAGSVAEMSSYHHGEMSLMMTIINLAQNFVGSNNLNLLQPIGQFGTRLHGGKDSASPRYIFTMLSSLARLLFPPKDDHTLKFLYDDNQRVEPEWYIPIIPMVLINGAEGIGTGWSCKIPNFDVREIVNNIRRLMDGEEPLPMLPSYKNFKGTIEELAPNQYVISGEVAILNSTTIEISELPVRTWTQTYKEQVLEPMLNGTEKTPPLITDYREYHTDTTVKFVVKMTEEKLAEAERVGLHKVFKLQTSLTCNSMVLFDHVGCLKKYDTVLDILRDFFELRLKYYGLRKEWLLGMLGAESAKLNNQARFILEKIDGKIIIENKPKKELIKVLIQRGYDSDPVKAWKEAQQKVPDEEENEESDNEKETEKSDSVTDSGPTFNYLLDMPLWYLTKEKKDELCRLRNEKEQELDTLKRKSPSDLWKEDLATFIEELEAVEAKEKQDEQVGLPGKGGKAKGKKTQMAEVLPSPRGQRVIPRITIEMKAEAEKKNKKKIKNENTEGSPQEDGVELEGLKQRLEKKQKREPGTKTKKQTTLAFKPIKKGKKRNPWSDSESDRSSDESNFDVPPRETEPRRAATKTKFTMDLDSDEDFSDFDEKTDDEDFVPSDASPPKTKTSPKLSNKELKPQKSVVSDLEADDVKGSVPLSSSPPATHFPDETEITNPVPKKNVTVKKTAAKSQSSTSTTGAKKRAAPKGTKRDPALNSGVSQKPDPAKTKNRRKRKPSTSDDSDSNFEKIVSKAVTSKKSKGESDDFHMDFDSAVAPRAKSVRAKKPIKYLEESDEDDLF

For the molecule `COc1cc2c3sc4ccccc4c(=O)c3n(CCN(C)C)c2cc1OC`, the Activity entry in assay [1] is “Dose-dependent effect”; in the assay with HeLa [4], 7.7%; in the assay on HeLa [6] it was 31.5%; in the assay on HeLa [7] it was 2.7%; with HeLa [10], 17%; with HeLa [13] it was 2%. For the same molecule, the Activity in the assay on HeLa [14] stood at 8.6%. In addition, the viability at 20 µM in the assay on HeLa [2] was 86.7%. Also, the results for the GI50 with HeLa [3], in the assay with A-431 and with MSTO-211H were 820 nM, 330 nM and 310 nM, respectively. Also, the result (in assay [5]; with Salmon testes DNA [9]) was Active. Further, in [8], the outcome was inactive. In addition, the viability at 80 µM with HeLa [11] worked out at 43.8%. Further, the inhibition result in assay [12] and in assay [15] was “Dose-dependent effect” in each case.

On to `COc1cc2c3sc4ncccc4c(=O)c3n(CCN(C)C)c2cc1OC`, for which, in assay [1], the Activity entry was “Dose-dependent effect”. For the same molecule, the GI50 (as a rule, the concentration giving 50% growth inhibition) came out at 1700 nM in the assay on HeLa [3], 710 nM with A-431 and 350 nM in the assay with MSTO-211H. The result (in assay [5]; with Salmon testes DNA [9]) was Active. For the same molecule, the result in [8] was inactive. Besides, the inhibition entry in assay [12] and in assay [15] was “Dose-dependent effect” throughout.

`CCN(CC)CCn1c2ccc(OC)cc2c2sc3cc(Cl)ccc3c(=O)c21`: the GI50 in the assay on HeLa [3] is 3210 nM; in the assay with A-431, 5440 nM; with MSTO-211H it was 4190 nM. Further, in [5], the outcome was inactive. Further, the result (in the assay with Salmon testes DNA [16]; in [17]) was Active. The inhibition entry in assay [12] and in [15] was “Dose-dependent effect” throughout.

In the case of `Cc1c2ccncc2c(C)c2c1[nH]c1ccccc12` [ELLIPTECINE], the results for the concentration for 50% growth inhibition (GI50) in the assay on HeLa [3], with A-431 and in the assay on MSTO-211H were 470 nM, 650 nM and 770 nM, respectively. The result in the assay on Salmon testes DNA [9] was Active.
